Measurements taken from ChEMBL document CHEMBL4330171, “Characterization of the Biosynthetic Gene Cluster for the Antibiotic Armeniaspirols in Streptomyces armeniacus” (2019).
In brackets after ≈: the same amount, converted by molar mass. Activity calls are given as the source filed them. The rule behind the calls is not given here.

Key:
Staphylococcus aureus [1] = experiment: Antibacterial activity against Staphylococcus aureus Newman after 24 hrs by broth microdilution assay; assay type: functional
Method in brief: (§1)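 Twofold serial dilutions in LB broth, inoculated to a final 1 × 10^5 to 3 × 10^5 CFU/mL. Incubation at 37 °C for 24 h. MIC read visually as the lowest concentration giving no turbidity.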

Pseudomonas aeruginosa = experiment: Antibacterial activity against Pseudomonas aeruginosa PAO1 after 24 hrs by broth microdilution assay; assay type: functional, organism-based; method in brief: as §1
Salmonella typhimurium = experiment: Antibacterial activity against Salmonella typhimurium ATCC 14028 after 24 hrs by broth microdilution assay; assay type: functional, organism-based; details: Salmonella enterica subsp. enterica serovar Typhimurium; method in brief: as §1
Escherichia coli = experiment: Antibacterial activity against Escherichia coli MG1655 after 24 hrs by broth microdilution assay; assay type: functional, organism-based; details: K-12 substr. MG1655; method in brief: as §1
Enterococcus faecalis = experiment: Antibacterial activity against Enterococcus faecalis FA2-2 after 24 hrs by broth microdilution assay; assay type: functional; method in brief: as §1
Bacillus subtilis = experiment: Antibacterial activity against Bacillus subtilis 168 after 24 hrs by broth microdilution assay; assay type: functional; details: subsp. subtilis str. 168, 24 h; method in brief: as §1
Acinetobacter baumannii = experiment: Antibacterial activity against Acinetobacter baumannii ATCC 19606 after 24 hrs by broth microdilution assay; assay type: functional, organism-based; details: ATCC 19606 = CIP 70.34 = JCM 6841; method in brief: as §1
Shigella dysenteriae = experiment: Antibacterial activity against Shigella dysenteriae ATCC 13313 after 24 hrs by broth microdilution assay; assay type: functional, organism-based
Enterococcus faecium = experiment: Antibacterial activity against Enterococcus faecium ATCC 19434 after 24 hrs by broth microdilution assay; assay type: functional; details: ATCC 19434, 24 h; method in brief: as §1
Staphylococcus aureus [2] = experiment: Antibacterial activity against methicillin-resistant Staphylococcus aureus USA300 after 24 hrs by broth microdilution assay; assay type: functional; details: USA300, 24 h
Klebsiella pneumoniae = experiment: Antibacterial activity against Klebsiella pneumoniae ATCC 35657 after 24 hrs by broth microdilution assay; assay type: functional, organism-based; method in brief: as §1

Row | Structure (SMILES) | MIC (Staphylococcus aureus [1]) [µg/mL] | Activity (Pseudomonas aeruginosa) | Activity (Salmonella typhimurium) | Activity (Escherichia coli) | MIC (Enterococcus faecalis) [µg/mL] | MIC (Bacillus subtilis) [µg/mL] | Activity (Acinetobacter baumannii) | Activity (Shigella dysenteriae) | MIC (Enterococcus faecium) [µg/mL] | MIC (Staphylococcus aureus [2]) [µg/mL] | Activity (Klebsiella pneumoniae)
1 | CCCCCCc1c(O)ccc2c1O[C@@]1(C=C(Cl)C(=O)N1C)C2=O | 4 (≈ 11.4 µM) | inactive | inactive | inactive | > 32 | 8 (≈ 22.9 µM) | inactive | inactive | > 32 | 8 (≈ 22.9 µM) | inactive
2 | CN[C@H](CC(C)C)C(=O)N[C@H]1C(=O)N[C@@H](CC(N)=O)C(=O)N[C@H]2C(=O)N[C@H]3C(=O)N[C@H](C(=O)N[C@H](C(=O)O)c4cc(O)cc(O)c4-c4cc3ccc4O)[C@H](O)c3ccc(c(Cl)c3)Oc3cc2cc(c3O[C@@H]2O[C@H](CO)[C@@H](O)[C@H](O)[C@H]2O[C@H]2C[C@](C)(N)[C@H](O)[C@H](C)O2)Oc2ccc(cc2Cl)[C@H]1O [VANCOMYCIN] |  |  |  |  | 2 (≈ 1.38 µM) | 0.25 (≈ 0.173 µM) |  |  |  |  | 
3 | CC(C)CCCc1c(O)ccc(C(=O)c2cc(Cl)c(Cl)[nH]2)c1O | 1 (≈ 2.81 µM) | inactive | inactive | inactive | 8 (≈ 22.5 µM) | 0.5 (≈ 1.4 µM) | inactive | inactive | 2 (≈ 5.61 µM) | 1 (≈ 2.81 µM) | inactive
4 | CCCCCCc1c(O)ccc(C(=O)c2cc(Cl)c(Cl)[nH]2)c1O | 1 (≈ 2.81 µM) | inactive | inactive | inactive | 2 (≈ 5.61 µM) | 0.5 (≈ 1.4 µM) | inactive | inactive | 2 (≈ 5.61 µM) | 1 (≈ 2.81 µM) | inactive
5 | CCCCCCc1c(O)ccc2c1O[C@@]1(C=C(Cl)C(=O)N1)C2=O | > 32 | inactive | inactive | inactive | > 32 | > 32 | inactive | inactive | > 32 | > 32 | inactive
6 | CC[C@H](C)CCCc1c(O)ccc2c1O[C@@]1(C=C(Cl)C(=O)N1)C2=O | > 32 | inactive | inactive | inactive | > 32 | 16 (≈ 45.7 µM) | inactive | inactive | > 32 | > 32 | inactive
7 | CCCCCCc1c(O)ccc2c1O[C@]1(C2=O)C(Cl)=C(Cl)C(=O)N1C [ARMENIASPIROLE A] | 0.5 (≈ 1.3 µM) | inactive | inactive | inactive | 16 (≈ 41.6 µM) | 2 (≈ 5.2 µM) | inactive | inactive | > 32 | 0.5 (≈ 1.3 µM) | inactive
8 | CC(C)CCCc1c(O)ccc2c1O[C@]1(C2=O)C(Cl)=C(Cl)C(=O)N1C [ARMENIASPIROLE B] | 0.5 (≈ 1.3 µM) | inactive | inactive | inactive | 32 (≈ 83.3 µM) | 4 (≈ 10.4 µM) | inactive | inactive | > 32 | 2 (≈ 5.2 µM) | inactive
9 | CC[C@H](C)CCCc1c(O)ccc(C(=O)c2cc(Cl)c(Cl)[nH]2)c1O | 1 (≈ 2.7 µM) | inactive | inactive | inactive | 8 (≈ 21.6 µM) | 0.5 (≈ 1.35 µM) | inactive | inactive | 2 (≈ 5.4 µM) | 2 (≈ 5.4 µM) | inactive
10 | CC[C@H](C)CCCc1c(O)ccc2c1O[C@]1(NC(=O)C(Cl)=C1Cl)C2=O | 8 (≈ 20.8 µM) | inactive | inactive | inactive | 32 (≈ 83.3 µM) | 8 (≈ 20.8 µM) | inactive | inactive | 32 (≈ 83.3 µM) | 8 (≈ 20.8 µM) | inactive
11 | CC(C)CCCc1c(O)ccc2c1O[C@@]1(C=C(Cl)C(=O)N1)C2=O | > 32 | inactive | inactive | inactive | > 32 | > 32 | inactive | inactive | > 32 | > 32 | inactive
12 | CC(C)CCCc1c(O)ccc2c1O[C@]1(NC(=O)C(Cl)=C1Cl)C2=O | 8 (≈ 21.6 µM) | inactive | inactive | inactive | > 32 | 16 (≈ 43.2 µM) | inactive | inactive | > 32 | 16 (≈ 43.2 µM) | inactive
13 | CC[C@H](C)CCCc1c(O)ccc2c1O[C@]1(C2=O)C(Cl)=C(Cl)C(=O)N1C [ARMENIASPIROLE C] | 0.5 (≈ 1.26 µM) | inactive | inactive | inactive | > 32 | 2 (≈ 5.02 µM) | inactive | inactive | > 32 | 0.5 (≈ 1.26 µM) | inactive
14 | CC[C@H](C)CCCc1c(O)ccc2c1O[C@@]1(C=C(Cl)C(=O)N1C)C2=O | 2 (≈ 5.5 µM) | inactive | inactive | inactive | > 32 | 8 (≈ 22 µM) | inactive | inactive | > 32 | 8 (≈ 22 µM) | inactive
15 | CC(C)CCCc1c(O)ccc2c1O[C@@]1(C=C(Cl)C(=O)N1C)C2=O | 4 (≈ 11.4 µM) | inactive | inactive | inactive | > 32 | 16 (≈ 45.7 µM) | inactive | inactive | > 32 | 16 (≈ 45.7 µM) | inactive
16 | CCCCCCc1c(O)ccc2c1O[C@]1(NC(=O)C(Cl)=C1Cl)C2=O | 8 (≈ 21.6 µM) | inactive | inactive | inactive | > 32 | 8 (≈ 21.6 µM) | inactive | inactive | 32 (≈ 86.4 µM) | 16 (≈ 43.2 µM) | inactive
